In ChEMBL document CHEMBL3297685, “Carbonic anhydrase inhibitors: Synthesis, molecular docking, cytotoxic and inhibition of the human carbonic anhydrase isoforms I, II, IX, XII with novel benzenesulfonamides incorporating pyrrole, pyrrolopyrimidine and fused pyrrolopyrimidine moieties” (Bioorg Med Chem, 2014) one finds viability, IC50 and Ki data, which are given here for 19 molecules.

For experiment [1], the system named is MCF7. Description: Cytotoxicity against human MCF7 cells assessed as cell survival at 25 uM after 48 hrs by […]. To be noted: MCF7, 48 h, read-out: Survival. Type of experiment: functional. A digest of the protocol:
(§1)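 MCF-7 human breast tumour cells seeded at 10^4 cells/well and left 24 h to attach. Compounds in DMSO added at 10, 25, 50 or 100 µM, triplicate wells per concentration, 48 h at 37 °C, 5% CO2. Cells fixed and stained 30 min with 0.4% SRB in 1% acetic acid, bound dye recovered in Tris-EDTA, absorbance read. Surviving fraction reported.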

Experiment [2] concerns MCF7. The experiment can be described thus: Cytotoxicity against human MCF7 cells assessed as reduction in cell survival after 48 hrs by MTT assay. As to conditions: MCF7, 48 h.
The target of a further experiment is Carbonic anhydrase 9 (Homo sapiens, UniProt Q16790). The experiment can be described thus: Inhibition of human recombinant carbonic anhydrase 9 preincubated for 15 mins by stopped-flow CO2 hydrase assay.
Experiment [3] concerns MCF7. Description: Cytotoxicity against human MCF7 cells assessed as cell survival at 10 uM after 48 hrs by […]. Type of experiment: functional. As to conditions: MCF7, 48 h, read-out: Survival. A digest of the protocol: as §1
In experiment [4] the test system is MCF7. The experiment can be described thus: Cytotoxicity against human MCF7 cells assessed as cell survival at 100 uM after 48 hrs by SRB assay. As to conditions: MCF7, 48 h, read-out: Survival.
Experiment [5] relates to MCF7. The experiment can be described thus: Cytotoxicity against human MCF7 cells assessed as cell survival at 50 uM after 48 hrs by […]. Type of experiment: functional. As to conditions: MCF7, 48 h, read-out: Survival. A digest of the protocol:
as §1

As for `C/C(CC(=O)c1ccccc1)=N/n1cnc2c(c(-c3ccc(Br)cc3)cn2-c2ccc(S(N)(=O)=O)cc2)c1=N`, the viability at 25 µM in the experiment with MCF7 [1] was found to be 33.3%. Also, in the experiment with MCF7 [2], the half-inhibitory concentration (IC50) worked out at 7.84 µM. In addition, the Ki at Carbonic anhydrase 9 was found to be 0.0028 µM. Also, in the experiment with MCF7 [3], the viability at 10 µM was determined as 38.1%. Further, the viability at 100 µM with MCF7 [4] came out at 30.1%. Also, the viability at 50 µM in the experiment on MCF7 [5] came to 25.1%.

Regarding `CC1=NN2C=Nc3c(c(-c4ccc(Br)cc4)cn3-c3ccc(S(N)(=O)=O)cc3)C2=NC(c2ccccc2)=C1`, the viability at 25 µM in the experiment on MCF7 [1] was determined as 30.6%. The IC50 in the experiment with MCF7 [2] is 7.29 µM. On Carbonic anhydrase 9, the Ki came to 0.0036 µM. Also, in the experiment on MCF7 [3], the viability at 10 µM came to 30.3%. Further, the viability at 100 µM with MCF7 [4] came to 28%. The viability at 50 µM in the experiment with MCF7 [5] was 27.7%.

Take `N#Cc1c(-c2ccc(Br)cc2)cn(-c2ccc(S(N)(=O)=O)cc2)c1N`: in the experiment with MCF7 [1], the viability at 25 µM is 27.3%. For the same molecule, in the experiment on MCF7 [2], the IC50 amounted to 7.56 µM. In addition, the inhibition constant (Ki) at Carbonic anhydrase 9 is 0.0063 µM. In addition, in the experiment on MCF7 [3], the viability at 10 µM worked out at 32.7%. In addition, the viability at 100 µM in the experiment on MCF7 [4] is 25.5%. Moreover, in the experiment with MCF7 [5], the viability at 50 µM is 23.3%.

Take `CCO/C=N/c1c(C#N)c(-c2ccc(Br)cc2)cn1-c1ccc(S(N)(=O)=O)cc1`: the viability at 25 µM in the experiment with MCF7 [1] came to 29.4%. For the same molecule, in the experiment with MCF7 [2], the IC50 was 7.56 µM. The Ki on Carbonic anhydrase 9 stood at 0.0039 µM. The viability at 10 µM with MCF7 [3] stood at 34%. For the same molecule, in the experiment on MCF7 [4], the viability at 100 µM turned out to be 25.6%. Besides, the viability at 50 µM in the experiment on MCF7 [5] was determined as 24.6%.

Turning to `N=c1c2c(-c3ccc(Br)cc3)cn(-c3ccc(S(N)(=O)=O)cc3)c2ncn1N`, the viability at 25 µM in the experiment on MCF7 [1] is 30.9%. Besides, the half-maximal inhibitory concentration (IC50) with MCF7 [2] was 7.29 µM. Besides, the Ki on Carbonic anhydrase 9 was determined as 0.0027 µM. In addition, the viability at 10 µM in the experiment with MCF7 [3] worked out at 33%. Moreover, in the experiment with MCF7 [4], the viability at 100 µM was found to be 26.8%. Further, in the experiment with MCF7 [5], the viability at 50 µM worked out at 22.7%.

In the case of `N#Cc1c(N)nn2cnc3c(c(-c4ccc(Br)cc4)cn3-c3ccc(S(N)(=O)=O)cc3)c12`, in the experiment on MCF7 [1], the viability at 25 µM is 29.2%. In addition, the IC50 in the experiment on MCF7 [2] amounted to 7.56 µM. Besides, on Carbonic anhydrase 9, the Ki was 0.0024 µM. Also, the viability at 10 µM in the experiment on MCF7 [3] stood at 34.7%. In the experiment on MCF7 [4], the viability at 100 µM came to 22.1%. Besides, the viability at 50 µM in the experiment on MCF7 [5] turned out to be 21.3%.

Consider `CCOC(=O)c1nc2c3c(-c4ccc(Br)cc4)cn(-c4ccc(S(N)(=O)=O)cc4)c3ncn2n1`, for which the viability at 25 µM in the experiment on MCF7 [1] turned out to be 28.1%. The IC50 in the experiment on MCF7 [2] is 7.29 µM. Further, the Ki at Carbonic anhydrase 9 came to 0.0027 µM. For the same molecule, the viability at 10 µM with MCF7 [3] amounted to 30.5%. In addition, in the experiment with MCF7 [4], the viability at 100 µM turned out to be 30.9%. The viability at 50 µM in the experiment on MCF7 [5] was 27.4%.

In the case of `CCOC(=O)Cc1nc2c3c(-c4ccc(Br)cc4)cn(-c4ccc(S(N)(=O)=O)cc4)c3ncn2n1`, in the experiment with MCF7 [1], the viability at 25 µM came to 41%. Moreover, in the experiment on MCF7 [2], the IC50 was found to be 8.94 µM. In addition, on Carbonic anhydrase 9, the Ki was 0.003 µM. In addition, the viability at 10 µM with MCF7 [3] was 42.6%. Further, in the experiment with MCF7 [4], the viability at 100 µM was 33.5%. In addition, the viability at 50 µM with MCF7 [5] worked out at 34.8%.

For the molecule `CC(=O)Cc1nc2c3c(-c4ccc(Br)cc4)cn(-c4ccc(S(N)(=O)=O)cc4)c3ncn2n1`, the viability at 25 µM in the experiment with MCF7 [1] is 39.9%. In the experiment on MCF7 [2], the IC50 worked out at 8.94 µM. The Ki on Carbonic anhydrase 9 was found to be 0.0031 µM. For the same molecule, in the experiment on MCF7 [3], the viability at 10 µM was determined as 40%. For the same molecule, the viability at 100 µM with MCF7 [4] is 35%. Besides, the viability at 50 µM in the experiment with MCF7 [5] was found to be 36.5%.

On to `CCOC(=O)n1c(=O)nc2c3c(-c4ccc(Br)cc4)cn(-c4ccc(S(N)(=O)=O)cc4)c3ncn21`, for which the viability at 25 µM in the experiment with MCF7 [1] stood at 31.1%. Moreover, the IC50 with MCF7 [2] came to 7.56 µM. The Ki on Carbonic anhydrase 9 was determined as 0.0026 µM. For the same molecule, the viability at 10 µM in the experiment on MCF7 [3] came out at 36.1%. Besides, in the experiment on MCF7 [4], the viability at 100 µM is 21.6%. Moreover, in the experiment with MCF7 [5], the viability at 50 µM came out at 23.2%.

As to `NS(=O)(=O)c1ccc(-n2cc(-c3ccc(Br)cc3)c3c2ncn2nnnc32)cc1`, the viability at 25 µM with MCF7 [1] amounted to 29.4%. In addition, the IC50 with MCF7 [2] was 7.84 µM. Further, the viability at 10 µM with MCF7 [3] was determined as 34.8%. The viability at 100 µM in the experiment with MCF7 [4] was found to be 21.6%. Also, the viability at 50 µM in the experiment on MCF7 [5] came to 25.4%.

On to `NS(=O)(=O)c1ccc(-n2cc(-c3ccc(Br)cc3)c3c2N=CN2NC(=O)CN=C32)cc1`, for which the viability at 25 µM in the experiment with MCF7 [1] came to 35.8%. Moreover, the IC50 with MCF7 [2] came to 8.11 µM. In the experiment with MCF7 [3], the viability at 10 µM amounted to 39.3%. In the experiment on MCF7 [4], the viability at 100 µM is 36.2%. Further, in the experiment with MCF7 [5], the viability at 50 µM worked out at 33.7%.

Take `NS(=O)(=O)c1ccc(-n2cc(-c3ccc(Br)cc3)c3c2ncn2[nH]c(=O)c(=O)nc32)cc1`: the viability at 25 µM with MCF7 [1] came to 36.6%. Also, the IC50 with MCF7 [2] is 8.66 µM. Also, at Carbonic anhydrase 9, the Ki is 0.325 µM. Moreover, the viability at 10 µM in the experiment with MCF7 [3] worked out at 43.6%. In the experiment with MCF7 [4], the viability at 100 µM is 35.8%. Further, in the experiment on MCF7 [5], the viability at 50 µM is 35%.

For the molecule `CC1=CC(C)=NN2C=Nc3c(c(-c4ccc(Br)cc4)cn3-c3ccc(S(N)(=O)=O)cc3)C2=N1`, the viability at 25 µM in the experiment on MCF7 [1] is 28.5%. Also, the IC50 with MCF7 [2] is 7.84 µM. In addition, the inhibition constant (Ki) on Carbonic anhydrase 9 was 0.0496 µM. Further, in the experiment with MCF7 [3], the viability at 10 µM amounted to 38%. Further, the viability at 100 µM with MCF7 [4] was 37.5%. The viability at 50 µM with MCF7 [5] was found to be 33.2%.

As for `N#CC1=C(N)N=C2c3c(-c4ccc(Br)cc4)cn(-c4ccc(S(N)(=O)=O)cc4)c3N=CN2N=C1`, the viability at 25 µM in the experiment with MCF7 [1] was found to be 38%. For the same molecule, the IC50 with MCF7 [2] amounted to 8.11 µM. Besides, the Ki at Carbonic anhydrase 9 was determined as 0.0031 µM. Also, the viability at 10 µM in the experiment on MCF7 [3] was 38.2%. Further, in the experiment with MCF7 [4], the viability at 100 µM was 37.9%. Also, in the experiment on MCF7 [5], the viability at 50 µM amounted to 40.1%.

As for `CCOC(=O)C1=C(N)N=C2c3c(-c4ccc(Br)cc4)cn(-c4ccc(S(N)(=O)=O)cc4)c3N=CN2N=C1`, the viability at 25 µM in the experiment on MCF7 [1] turned out to be 37.7%. In addition, in the experiment on MCF7 [2], the IC50 amounted to 7.84 µM. Also, at Carbonic anhydrase 9, the Ki stood at 0.003 µM. Further, the viability at 10 µM with MCF7 [3] was determined as 37.2%. Besides, the viability at 100 µM in the experiment on MCF7 [4] is 39.1%. Moreover, the viability at 50 µM in the experiment with MCF7 [5] worked out at 35.3%.

Take `NS(=O)(=O)c1ccc(-n2cc(-c3ccc(Br)cc3)c3c2ncn2nc4c5ccccc5nc-4nc32)cc1`: the viability at 25 µM in the experiment with MCF7 [1] came out at 33.8%. For the same molecule, the IC50 in the experiment with MCF7 [2] was 7.84 µM. The viability at 10 µM in the experiment on MCF7 [3] was found to be 34.7%. Moreover, in the experiment with MCF7 [4], the viability at 100 µM turned out to be 38.1%. For the same molecule, in the experiment on MCF7 [5], the viability at 50 µM stood at 31.5%.

Turning to `CC(=O)N1C(=O)/C(=N\n2cnc3c(c(-c4ccc(Br)cc4)cn3-c3ccc(S(N)(=O)=O)cc3)c2=N)c2ccccc21`, the viability at 25 µM in the experiment on MCF7 [1] came to 28.7%. In the experiment with MCF7 [2], the IC50 was 7.56 µM. For the same molecule, in the experiment with MCF7 [3], the viability at 10 µM amounted to 34.2%. Further, the viability at 100 µM with MCF7 [4] was found to be 32.6%. Moreover, the viability at 50 µM in the experiment on MCF7 [5] is 25.9%.

With `COc1cccc2c1C(=O)c1c(O)c3c(c(O)c1C2=O)C[C@@](O)(C(=O)CO)C[C@@H]3O[C@H]1C[C@H](N)[C@H](O)[C@H](C)O1` [DOXORUBICIN], the viability at 25 µM in the experiment on MCF7 [1] amounted to 30.9%. The viability at 10 µM with MCF7 [3] turned out to be 31.4%. Also, in the experiment with MCF7 [4], the viability at 100 µM amounted to 26.6%. For the same molecule, in the experiment with MCF7 [5], the viability at 50 µM amounted to 25.1%.
